Consider 9 compounds from ChEMBL document CHEMBL1153964, “Tricyclic HIV integrase inhibitors V. SAR studies on the benzyl moiety” (Bioorg Med Chem Lett, 2009).

Data set [1] can be described thus: Half life in iv dosed dog. Format: ADME, organism-based, Canis lupus familiaris. To be noted: in vivo. In outline: (§1)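 Rats and dogs received compound as free parent in solution (EtOH, PG, PEG400 and citric acid), at pH 3.3 for iv and pH 2.2 for oral dosing. Half-life and total body clearance come from the iv groups. Oral F (%) is from po versus iv AUC. Values are means of three animals per study.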

The nature of data set [2]: Clearance in iv dosed rat. To be noted: in vivo. Format: ADME, organism-based. In outline:
as §1

Data set [3] can be described thus: Clearance in iv dosed dog. It is filed as ADME, organism-based, Canis lupus familiaris. To be noted: in vivo. An outline of the steps:
as §1

Data set [4] can be described thus: Inhibition of HIV integrase strand transfer activity. Also on record: species or system Human immunodeficiency virus. In outline:
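Strand transfer was run with biotinylated donor DNA bound to streptavidin-coated plates and DIG-tagged target DNA. Values are means of at least two experiments.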

Data set [5] relates to Human immunodeficiency virus 1. Briefly: Antiviral activity against HIV1 3B infected in human MT2 cells after 5 days by chemiluminescence in presence of human serum albumin. Format: functional, organism-based. To be noted: Human immunodeficiency virus 1, 3B, MT2, 120 h. In outline: (§2)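 Same MT-2/HIV-1 IIIB 5-day CellTiter-Glo chemiluminescence assay in 10% FBS, with physiological HSA (35 mg/ml) and α1-AGP (1.5 mg/ml) added. Shift fold is EC50 with these serum proteins divided by EC50 in 10% FBS alone.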

A short description of data set [6]: Oral bioavailability in dog. It is filed as ADME, organism-based, Canis lupus familiaris. To be noted: in vivo. An outline of the steps:
as §1

A short description of data set [7]: Half life in iv dosed rat. Format: ADME, organism-based. To be noted: in vivo. In outline:
as §1

The nature of data set [8]: Oral bioavailability in rat. It is filed as ADME, organism-based. To be noted: in vivo. In outline: as §1
In data set [9] the test system is Human immunodeficiency virus 1. Briefly: Antiviral activity against HIV1 3B infected in human MT2 cells after 5 days by chemiluminescence in presence of fetal bovine serum. It is filed as functional, organism-based. To be noted: Human immunodeficiency virus 1, 3B, MT2, 120 h. In outline: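 HIV-1 IIIB infected MT-2 cells at m.o.i. 0.01 for 3 h, then ~1.5 × 10⁴ cells per well were added to 9 fivefold serial drug dilutions in triplicate in medium with 10% FBS. Plates ran 5 days at 37 °C. CellTiter-Glo was added with 10 min room-temperature lysis, and chemiluminescence was read. Values are means of at least two experiments.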

Data set [10] relates to Human immunodeficiency virus 1. As to the kind of experiment: Ratio of EC50 for HIV1 3B in presence of human serum proteins to EC50 for HIV1 3B in presence of fetal bovine serum. It is filed as functional. An outline of the steps:
as §2

For `CN(c1c2c(c(O)c3ncccc13)C(=O)N(Cc1cc(Cl)c(F)cc1F)C2)S(C)(=O)=O`, the results for the half-life in data set [1] and in [7] were 16 h and 1.38 h, respectively. Also, the figures for the clearance in data set [2] and in [3] were 4.83 mL/min/kg and 0.333 mL/min/kg, respectively. This compound had an IC50 in [4] of 0.039 µM. For the same compound, the concentration for a half-maximal effect (EC50) in [5] came to 0.017 µM; in [9], 0.006 µM. The bioavailability was found to be 79% in data set [6] and 9% in data set [8]. Besides, in data set [10], the “Ratio EC50” value is 2.8.
As to `CN(c1c2c(c(O)c3ncccc13)C(=O)N(Cc1ccc(F)c(Cl)c1)C2)S(C)(=O)=O`, the half-life was 7.13 h in data set [1] and 1.36 h in [7]. Further, the values for the clearance in data set [2] and in data set [3] were 3.83 mL/min/kg and 2.5 mL/min/kg, respectively. Further, the IC50 in [4] is 0.052 µM. For the same compound, the half-maximal effective concentration (EC50) in [5] was determined as 0.012 µM; in [9], 0.0035 µM. In addition, the bioavailability stood at 41% in data set [6] and 7% in data set [8]. In [10], the “Ratio EC50” value was determined as 3.4.
Consider `CN(c1c2c(c(O)c3ncccc13)C(=O)N(Cc1ccc(F)cc1)C2)S(C)(=O)=O`, for which the half-life was 7 h in data set [1] and 1.1 h in data set [7]. The clearance in data set [2] was 4.67 mL/min/kg; in [3] it was 6.67 mL/min/kg. In data set [4], this compound came in with an IC50 of 0.028 µM. In addition, the EC50 was 0.0114 µM in data set [5] and 0.0017 µM in [9]. The bioavailability in [6] came out at 45%; in data set [8], 15%. For the same compound, the “Ratio EC50” value in [10] was 6.7.
For `CN(c1c2c(c(O)c3ncccc13)C(=O)N(Cc1ccccc1)C2)S(C)(=O)=O`, the IC50 in data set [4] was determined as 0.12 µM. The EC50 in data set [9] was found to be 0.035 µM.
In data set [4], `CNC(=O)c1cc(F)ccc1CN1Cc2c(c(O)c3ncccc3c2N(C)S(C)(=O)=O)C1=O` gave an IC50 of 0.074 µM. The EC50 in data set [5] worked out at 0.09 µM; in data set [9], 0.032 µM. In addition, in data set [10], the “Ratio EC50” value was 2.8.
In the same order, the values of `CN(c1c2c(c(O)c3ncccc13)C(=O)N(Cc1ccc(F)c(Cl)c1F)C2)S(C)(=O)=O` are 0.135 µM, 0.018 µM, 0.005 µM and 3.6.
Consider `Cc1nnc(C(=O)NC(C)(C)c2nc(C(=O)NCc3ccc(F)cc3)c(O)c(=O)n2C)o1` [RALTEGRAVIR], for which the half-inhibitory concentration (IC50) in data set [4] worked out at 0.04 µM. Further, the EC50 in data set [5] came to 0.02 µM; in [9], 0.004 µM.
For the compound `CC(=O)Nc1cc(F)ccc1CN1Cc2c(c(O)c3ncccc3c2N(C)S(C)(=O)=O)C1=O`, in [4], 0.005 µM corresponded to half-maximal inhibition (IC50). In addition, the concentration for a half-maximal effect (EC50) in [9] was found to be 0.052 µM.
Consider `CN(c1c2c(c(O)c3ncccc13)C(=O)N(Cc1cccc(Cl)c1F)C2)S(C)(=O)=O`, for which, in [4], the IC50 came to 0.061 µM. Further, the concentration giving a half-maximal response (EC50) was determined as 0.018 µM in data set [5] and 0.006 µM in [9]. The “Ratio EC50” value in data set [10] is recorded as 3.

For orientation: half-life means the time needed for the level to fall by half in the phase considered. A lower half-life goes with fast loss. Usually clearance stands for the volume of plasma or blood freed of the substance per unit of time. Lower therefore signals inefficient removal. In general, IC50 refers to the point on the concentration scale where inhibition reaches its midpoint. High values mean lower potency, low ones higher potency. For orientation: EC50 means the concentration at which the effect is half-maximal. As a reminder, the bioavailability is the share of a dose that reaches the circulation, judged against a reference dose that is usually intravenous. Read a low bioavailability as little systemic uptake.
